Reference: publication PMC9057999 (RSC Advances, 2020)
Where two headings read alike, the source gives them in different places.

Assays:
A549 cells = test: MTT cytotoxicity assay, lung; format: cell-based, human; conditions: read-out: Lung (A549) IC50
How it was run: (§1)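 Human Colo-205, PC-3, THP-1 and A549 cancer cells and normal epithelial fR-2 cells were grown in RPMI-1640 or DMEM with 10% fetal calf serum, penicillin and streptomycin, at 37 °C in 5.0% CO2. After overnight attachment, cells were exposed to 0.07, 0.7, 7.0 and 70.0 μM test compound for 24 h, then to MTT (250 μg mL−1) for 3–4 h. OD was read at 570 nm. Growth (%) = test OD/untreated OD × 100. IC50 was taken from concentration–growth curves as the mean of triplicates.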

THP-1 cells = test: MTT cytotoxicity assay, leukemia; format: cell-based, human; conditions: read-out: Leukemia (THP-1) IC50
How it was run: as §1

fR-2 cells = test: MTT cytotoxicity assay, normal epithelial cell line; format: cell-based; conditions: read-out: Normal (fR-2) IC50
How it was run: as §1

Colo-205 cells = test: MTT cytotoxicity assay, colon; format: cell-based, human; conditions: read-out: Colon (Colo-205) IC50
How it was run: as §1

PC-3 cells = test: MTT cytotoxicity assay, prostate; format: cell-based, human; conditions: read-out: Prostate (PC-3) IC50
How it was run: as §1

[1] = tested on: Colo-205, PC-3, THP-1, A549 and fR-2 cells; test: MTT cytotoxicity assay, statements on the whole cell line panel; format: cell-based; conditions: Homo sapiens, 24 h, read-out: IC50 values (all tested cell lines)
How it was run: as §1

[2] = MTT, 24 h treatment, n = 3, mean ± SD

Structure (SMILES)	IC50 (A549 cells; Homo sapiens, A549, 24 h)	IC50 (THP-1 cells; Homo sapiens, THP-1, 24 h)	IC50 (fR-2 cells; FR2, 24 h)	IC50 (Colo-205 cells; Homo sapiens, COLO 205, 24 h)	IC50 (PC-3 cells; Homo sapiens, PC-3, 24 h)	IC50 [1]	IC50 (A549 cells; [2])	IC50 (THP-1 cells; [2])	IC50 (fR-2 cells; [2])	IC50 (Colo-205 cells; [2])	IC50 (PC-3 cells; [2])
CCOC(=O)C1=C(C)NC(=O)NC1C1=Cc2ccccc2CC1 (stereo not drawn) [Compound 11a, Ethyl-4-(3,4-dihydronaphthalen-2-yl)-6-methyl-2-oxo-1,2,3,4-tetrahydropyrimidine-5-carboxylate]	> 70 µM	> 70 µM	> 70 µM	> 70 µM	29.3 ± 1.3 µM	–	–	–	–	–	–
CCOC(=O)C1=C(C)NC(=O)NC1c1ccc2c(c1)CCC(C)(C)O2 (stereo not drawn) [Compound 14a, Ethyl-1,2,3,4-tetrahydro-6-methyl-4-(2,2-dimethylchroman-6-yl)-2-oxo-pyrimidine-5-carboxylate]	> 70 µM	> 70 µM	> 70 µM	> 70 µM	> 70 µM	–	–	–	–	–	–
CCOC(=O)C1=C(C)NC(=O)NC1C=Cc1cccc(O)c1 (stereo not drawn) [Compound 10a, Ethyl-4-(3-hydroxystyryl)-1,2,3,4-tetrahydro-6-methyl-2-oxopyrimidine-5-carboxylate]	> 70 µM	42.1 ± 1.7 µM	> 70 µM	> 70 µM	29.4 ± 1.2 µM	–	–	–	–	–	–
CC(=O)O[C@H]1C(=O)[C@@]2(C)[C@H]([C@H](OC(=O)c3ccccc3)[C@]3(O)C[C@H](OC(=O)[C@H](O)[C@@H](NC(=O)c4ccccc4)c4ccccc4)C(C)=C1C3(C)C)[C@]1(OC(C)=O)CO[C@@H]1C[C@@H]2O [Paclitaxel, reference compound]	5.1 ± 0.4 µM	–	–	–	0.048 ± 0.008 µM	–	–	–	–	–	–
CCOC(=O)C1=C(C)NC(=O)NC1/C(CC(=O)OC)=C(\Cl)c1ccc(OC)c(OC)c1 (stereo not drawn) [Compound 13a, Ethyl-4-((Z)-3-(methoxycarbonyl)-1-chloro-1-(3,4-dimethoxyphenyl)prop-1-en-2-yl)-1,2,3,4-tetrahydro-6-methyl-2-oxopyrimidine-5-carboxylate]	30.3 ± 2.9 µM	23.2 ± 1.4 µM	67.6 ± 2.5 µM	59.4 ± 1.6 µM	35.4 ± 2.2 µM	–	–	–	–	–	–
CCOC(=O)C1=C(C)NC(=O)NC1C=Cc1ccc(OC)cc1OC (stereo not drawn) [Compound 19a, Ethyl-4-(2,4-dimethoxystyryl)-1,2,3,4-tetrahydro-6-methyl-2-oxopyrimidine-5-carboxylate]	47.8 ± 2.4 µM	> 70 µM	> 70 µM	33.7 ± 1.8 µM	> 70 µM	–	–	–	–	–	–
CCOC(=O)C1=C(C)NC(=O)NC1C=Cc1cccc(OC)c1OC (stereo not drawn) [Compound 17a, Ethyl 4-(2,3-dimethoxystyryl)-1,2,3,4-tetrahydro-6-methyl-2-oxopyrimidine-5-carboxylate]	26.4 ± 1.1 µM	> 70 µM	> 70 µM	38.2 ± 1.4 µM	47.9 ± 2.1 µM	–	–	–	–	–	–
CCOC(=O)C1=C(C)NC(=O)NC1/C=C\c1ccc2c(c1)CCC(C)(C)O2 (stereo not drawn) [Compound 15a, Ethyl-1,2,3,4-tetrahydro-6-methyl-4-((Z)-2-(2,2-dimethylchroman-6-yl)vinyl)-2-oxo-pyrimidine-5-carboxylate]	> 70 µM	> 70 µM	> 70 µM	27.3 ± 1.8 µM	> 70 µM	–	–	–	–	–	–
CCOC(=O)C1=C(C)NC(=O)NC1C=Cc1cc(OC)c(OC)c(OC)c1 (stereo not drawn) [Compound 18a, Ethyl 4-(3,4,5-trimethoxystyryl)-1,2,3,4-tetrahydro-6-methyl-2-oxopyrimidine-5-carboxylate]	> 70 µM	> 70 µM	> 70 µM	> 70 µM	> 70 µM	> 70 µM	–	–	–	–	–
CCCCC1NC(=O)NC(C)=C1C(=O)OCC (stereo not drawn) [Compound 7a, Ethyl 4-butyl-1,2,3,4-tetrahydro-6-methyl-2-oxopyrimidine-5-carboxylate]	> 70 µM	> 70 µM	> 70 µM	> 70 µM	> 70 µM	> 70 µM	–	–	–	–	–
CCCC1NC(=O)NC(C)=C1C(=O)OCC (stereo not drawn) [Compound 6a, Ethyl 1,2,3,4-tetrahydro-6-methyl-2-oxo-4-propylpyrimidine-5-carboxylate]	> 70 µM	> 70 µM	> 70 µM	> 70 µM	> 70 µM	> 70 µM	–	–	–	–	–
COc1cccc2c1C(=O)c1c(O)c3c(c(O)c1C2=O)C[C@@](O)(C(=O)CO)C[C@@H]3O[C@H]1C[C@H](N)[C@H](O)[C@H](C)O1 [Doxorubicin, reference compound]	–	0.018 ± 0.004 µM	–	–	–	–	–	–	–	–	–
CCOC(=O)C1=C(C)NC(=O)NC1C(C)=CCc1cc2oc(=O)ccc2cc1OC (stereo not drawn) [Compound 5a, Ethyl 4-(4-(6-methoxy-2-oxo-2H-chromen-7-yl)but-2-en-2-yl)-6-methyl-2-oxo-1,2,3,4-tetrahydropyrimidine-5-carboxylate]	67.8 ± 1.7 µM	65.8 ± 1.4 µM	68.8 ± 1.1 µM	37.6 ± 1.1 µM	40.8 ± 1.7 µM	–	–	–	–	–	–
CCCCCC1NC(=O)NC(C)=C1C(=O)OCC (stereo not drawn) [Compound 8a]	–	–	–	–	–	–	63.4 ± 1.1 µM	43.8 ± 1.4 µM	67.2 ± 1.5 µM	18.6 ± 1 µM	22.2 ± 1.6 µM
O=c1[nH]cc(F)c(=O)[nH]1 [5-Fluorouracil, reference compound]	–	–	335 ± 3.8 µM	33.9 ± 1.9 µM	–	–	–	–	–	–	–
CCOC(=O)C1=C(C)NC(=O)NC1/C=C/c1ccc2c(c1)OCO2 (stereo not drawn) [Compound 20a, Ethyl-4-((E)-2-(benzo[d][1,3]dioxol-6-yl)vinyl)-1,2,3,4-tetrahydro-6-methyl-2-oxo pyrimidine-5-carboxylate]	–	–	–	–	–	–	> 70 µM	> 70 µM	68.7 ± 1.1 µM	23.4 ± 1.4 µM	> 70 µM
CCOC(=O)C1=C(C)NC(=O)NC1c1ccc2c(c1)OCO2 (stereo not drawn) [Compound 21a, Ethyl-4-(benzo[d][1,3]dioxol-6-yl)-1,2,3,4-tetrahydro-6-methyl-2-oxopyrimidine-5-carboxylate]	> 70 µM	> 70 µM	> 70 µM	48.1 ± 2.1 µM	> 70 µM	–	–	–	–	–	–
CCCCCCC1NC(=O)NC(C)=C1C(=O)OCC (stereo not drawn) [Compound 9a, Ethyl-4-hexyl-1,2,3,4-tetrahydro-6-methyl-2-oxo-pyrimidine-5-carboxylate]	> 70 µM	> 70 µM	> 70 µM	> 70 µM	> 70 µM	> 70 µM	–	–	–	–	–
CCOC(=O)C1=C(C)NC(=O)NC1C1=C(Cl)c2ccccc2CC1 (stereo not drawn) [Compound 12a, Ethyl-4-(1-chloro-3,4-dihydronaphthalen-2-yl)-6-methyl-2-oxo-1,2,3,4-tetrahydropyrimidine-5-carboxylate]	> 70 µM	> 70 µM	> 70 µM	> 70 µM	> 70 µM	> 70 µM	–	–	–	–	–
